We go through ten compounds from publication PMC2217059 (The Journal of General Physiology, 1997).

Values joined by “and” are separate entries in the source; they are usually repeats but may differ in a detail not shown here. Equal values may be shown once. Read-outs that look alike come from different tables or passages of the source.

For series [1], the target named is T1, Na,K-ATPase (Sus scrofa, UniProt P05024). The experiment in a line: Equilibrium binding of 14C-ADP to membrane-bound Na,K-ATPase. Also noted: species or system pig. To be noted: for Kd: read-out: K diss for ADP-binding. An outline of the steps:
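The enzyme was membrane-bound Na,K-ATPase from pig kidney outer medulla, SDS-extracted. It was mixed on ice with water or Na+ salt in imidazole/sucrose/EDTA (pH 7.4), then with 14C-ADP (stock 40 μM) in Tris buffer (pH 6.3). NO3− and SO4 2− series used enzyme washed into buffer titrated with HNO3 or H2SO4. Final pH was 7.65–7.82 and basal I 78 mM. Samples were centrifuged at 100,000 g for 60 min at 0–2°C; bound ADP was total minus supernatant. Kdiss came from nonlinear regression with a common Bmax per series.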

For series [2], the target named is Na,K-ATPase. To be noted: read-out: K diss, Na+-form (E1-form), I < 0.1 M, ref Nørby and Jensen, 1971, Hegyvary and Post, Jørgensen, 1975, Skou and Esmann, 1981; cited from earlier work.
The conditions of series [3]: I around 0.1 M, cited from earlier work.
For series [4], the target named is T1, Na,K-ATPase. The experiment in a line: Na,K-ATPase activity. In kind it is biochemical, pig.
In series [5] the test system is Na,K-ATPase mutant Lys480Glu. To be noted: ref Wang and Farley, 1992; cited from earlier work.
Series [6] has as its system Na,K-ATPase Asp369 substituted with Asn or Ala. To be noted: Asp369 substituted with uncharged Asn or Ala; ref Pedersen et al., 1996; cited from earlier work.
In series [7] the target is T1, Na,K-ATPase. Kind of series: Effect of NO3− on ADP-binding, competitive model of Fig. 4. The arrangement: species or system pig. As to conditions: line through (0,1); I 78–228 mM and constant I 178 mM. An outline of the steps: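 ADP-binding affinities for pig kidney membrane Na,K-ATPase were determined by centrifugation binding at 0–2°C. Kdiss/KA was plotted against [NO3−] for the NaNO3 series (I 78–228 mM). […] A line through (0,1) was fitted, and KN for ENO3 was taken as the reciprocal slope.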

For series [8], the target named is T1, Na,K-ATPase. Kind of series: K+-dependent p-nitrophenylphosphatase. In kind it is biochemical, pig. In short, it runs like this:
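K+-pNPPase was assayed at 37°C, pH 7.4, in 30 mM histidine/HCl with 10 pmol enzyme·ml−1, 20 mM MgCl2, K+ salts and 10 mM Na2pNPP (basal I ~90 mM). Substrate-dependence runs varied Na2pNPP at 0.05–0.4 M KCl. After 3 min, reactions were stopped with ice-cold TCA (final 5%) and p-nitrophenol was measured. Blanks were reagent blanks without enzyme. Results are the mean of two to four experiments.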

Series [9] has as its system H+-translocating Mg-ATPases from tissues of higher plants. As to conditions: ref Sze, 1985, Jacoby, 1987, Blumwald et al.; cited from earlier work.
Series [10] concerns the target T1, Na,K-ATPase. To be noted: cited from earlier work.

`Nc1ncnc2c1ncn2[C@@H]1O[C@H](COP(=O)(O)OP(=O)(O)O)[C@@H](O)[C@H]1O` [ADP]: the “decrease of apparent affinity for ADP with salt” value at Na,K-ATPase [1] (0–0.5 M NaCl, Na2SO4, NaNO3, 0.1 M Na-acetate, NaSCN, NaClO4) is listed as “up to 30 times”. Further, the “Bmax of ADP-binding” value on Na,K-ATPase [1] (Exp. A2, NaCl series, [Cl−] 119 mM, I 178 mM) was 1.20 ± 0.01 µM; on Na,K-ATPase [1] (Exp. A3, NaCl series, [Cl−] 219 mM, I 278 mM), 1.20 ± 0.02 µM; at Na,K-ATPase [1] (Exp. A4, NaCl series, [Cl−] 319 mM, I 378 mM), 1.13 ± 0.11 µM; at Na,K-ATPase [1] (Exp. A5, NaCl series, [Cl−] 394 mM, I 453 mM), 1.29 ± 0.09 µM; at Na,K-ATPase [1] (Exp. A6, NaCl series, [Cl−] 469 mM, I 528 mM), 1.20 ± 0.11 µM; on Na,K-ATPase [1] (Exp. A7, NaCl series, [Cl−] 519 mM, I 578 mM) it was 0.98 ± 0.09 µM. In addition, the “Bmax of ADP-binding” value at Na,K-ATPase [1] (Exp. B1, Na2SO4 series, [SO4 2−] 6 mM, I 78 mM) was 1.70 ± 0.04 µM; on Na,K-ATPase [1] (Exp. B2, Na2SO4 series, [SO4 2−] 6 mM, I 78 mM), 1.73 ± 0.02 µM; at Na,K-ATPase [1] (Exp. B3, Na2SO4 series, [SO4 2−] 36 mM, I 168 mM), 1.71 ± 0.02 µM; at Na,K-ATPase [1] (Exp. B4, Na2SO4 series, [SO4 2−] 66 mM, I 258 mM), 1.77 ± 0.03 µM; on Na,K-ATPase [1] (Exp. B5, Na2SO4 series, [SO4 2−] 96 mM, I 348 mM), 1.72 ± 0.06 µM; at Na,K-ATPase [1] (Exp. B6, Na2SO4 series, [SO4 2−] 126 mM, I 438 mM), 1.96 ± 0.10 µM. The “Bmax of ADP-binding” value turned out to be 1.77 ± 0.08 µM at Na,K-ATPase [1] (Exp. B7, Na2SO4 series, [SO4 2−] 156 mM, I 528 mM); 1.80 ± 0.02 µM at Na,K-ATPase [1] (Exp. C1, NaNO3 series, [NO3−] 19 mM, I 78 mM); 1.83 ± 0.03 µM at Na,K-ATPase [1] (Exp. C2, NaNO3 series, [NO3−] 24 mM, I 83 mM); 1.80 ± 0.03 µM at Na,K-ATPase [1] (Exp. C3, NaNO3 series, [NO3−] 49 mM, I 108 mM); 1.84 ± 0.04 µM on Na,K-ATPase [1] (Exp. C4, NaNO3 series, [NO3−] 79 mM, I 138 mM); 1.84 ± 0.01 µM on Na,K-ATPase [1] (Exp. C5, NaNO3 series, [NO3−] 79 mM, I 138 mM). The “Bmax of ADP-binding” value on Na,K-ATPase [1] (Exp. C6, NaNO3 series, [NO3−] 109 mM, I 168 mM) turned out to be 1.78 ± 0.06 µM; at Na,K-ATPase [1] (Exp. C7, NaNO3 series, [NO3−] 139 mM, I 198 mM), 1.80 ± 0.06 µM; at Na,K-ATPase [1] (Exp. C8, NaNO3 series, [NO3−] 169 mM, I 228 mM), 1.82 ± 0.08 µM. The Kd is 38.6 ± 0.7 µM on Na,K-ATPase [1] (19 mM Cl− + 100 mM Na+ salt of ClO4−, I 178 mM); 3.24 ± 0.05 µM on Na,K-ATPase [1] (19 mM Cl− + 100 mM Na+ salt of NO3−, I 178 mM); 18.3 ± 0.2 µM at Na,K-ATPase [1] (19 mM Cl− + 100 mM Na+ salt of SCN−, I 178 mM); 0.635 ± 0.004 µM at Na,K-ATPase [1] (19 mM Cl− + 100 mM Na-acetate, I 178 mM); 0.64 ± 0.007 µM on Na,K-ATPase [1] (19 mM Cl− + 100 mM NaCl (Cl−), I 178 mM); less than 1 µM at Na,K-ATPase [2].
The term pKa denotes the pH at which an ionisable group is half protonated. For `c1c[nH]cn1` [imidazoleH^+], the pKa in [3] (ref Perrin, 1965) was 7.5.
For `O=C(O)CN(CCN(CC(=O)O)CC(=O)O)CC(=O)O` [H2EDTA^2−], the pKa in series [3] (ref Kortüm et al., 1961) is on record as 6.5.
`Nc1ncnc2c1ncn2[C@@H]1O[C@H](COP(=O)(O)OP(=O)(O)OP(=O)(O)O)[C@@H](O)[C@H]1O` [ATP]: the “change of K m for ATP with increasing I” value on Na,K-ATPase [4] (20 mM KCl, [Mgtot] = [ATP] + 1 mM, 0.16–0.75 M NaCl, 37°C, pH 7.4) is “slight decrease”. Also, in series [5], the “reduction of affinity for ATP” value is recorded as approximately 10 fold. Moreover, the “increase in affinity for ATP at the high-affinity site” value in [6] was 20–30 fold.
Turning to `CC(=O)[O-].[Na+]` [Na-acetate], the “effect on Na,K-ATPase activity compared with NaCl” value at Na,K-ATPase [4] (up to 800 mM, not shown) is given as “the same results as with NaCl”.
As to `O=[N+]([O-])O` [NO3 ^−], the “slope of K diss/K A versus [NO3−]” value on Na,K-ATPase [7] was 0.0309 ± 0.0006 mM⁻¹ and 0.031 mM⁻¹. Moreover, on Na,K-ATPase [8] (KNO3 compared with KCl, 10 mM Na2pNPP, also 25 mM pNPP), the “specific anion effect on K+-pNPPase activity” value is recorded as “does not have any special effect”. Further, the “K 0.5 of inhibition” value in series [9] is 10 to 50 mM.
As for `O=[N+]([O-])c1ccc(OP(=O)(O)O)cc1` [pNPP, p-nitrophenylphosphate], the “K 0.5 for pNPP” value at Na,K-ATPase [8] (0.125 M ClO4−) is approximately 5.5 mM; on Na,K-ATPase [8] (0.125 M Cl−), “about 4.5 mM”. Besides, the “K m for pNPP” value is given as 10–12 mM on Na,K-ATPase [8] (highest values reached with increasing [KCl] (0.05–0.6 M KCl), 37°C, pH 7.4) and 2–3 mM at Na,K-ATPase [10] (low ionic strength, ref Skou, 1974, Campos et al., 1988, Fig. 9 in this paper).
As to `NC(CO)(CO)CO` [TrisH^+], the pKa in series [3] (ref Perrin, 1965) is listed as 8.8.
For the compound `O=S(=O)([O-])[O-].[Na+].[Na+]` [Na2SO4], the “inhibitory effect on Na,K-ATPase activity, less than that of NaCl” value on Na,K-ATPase [4] (activity plotted versus I, 20 mM KCl, 3 mM ATP, 4 mM MgCl2) is listed as 10–30%.
Turning to `[K+]` [K^+], the “K 0.5 for K+, chosen for the model” value at Na,K-ATPase [10] (K+-pNPPase model with Na+/K+ competition, ref Beaugé et al., 1984) was 2 mM.
